Data taken from ChEMBL document CHEMBL3593191, “Ethyl 2-((4-Chlorophenyl)amino)thiazole-4-carboxylate and Derivatives Are Potent Inducers of Oct3/4” (2015).
Active and inactive are the calls of the source. The calls are words filed in the database; no cut-off is given here.

Tests used:
[1] = molecular target: POU domain, class 5, transcription factor 1 (Homo sapiens) (UniProt Q01860); test: Activation of Oct3/4 (unknown origin) expressed in HEK293 cells after 72 hrs by luciferase reporter gene assay relative to control; format: cell-based
In short: (§1)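 HEK293 cells stably carrying luciferase under a human Oct3/4 promoter (HEK-Oct3/4), or NCCIT cells lentivirally transduced with an Oct3/4 transcriptional response element reporter (NCCIT-Oct3/4, kept under 400 ng/mL puromycin). Cells seeded at 100,000/well for 24 h, then treated with compound. Lysed for 10 min at 37°C, luciferin/ATP mix added, read after 3 min. Signal given as percent of control cells; at least five independent experiments.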

[2] = molecular target: POU domain, class 5, transcription factor 1 (Homo sapiens) (UniProt Q01860); test: Activation of Oct3/4 (unknown origin) expressed in HEK293 cells assessed as accumulation of Nanog after 72 hrs by immunoblotting; format: cell-based
In short: (§2)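 Immunoblot. Compound-treated cells lysed in urea lysis buffer (6 M urea, 0.5% Triton X-100, protease/phosphatase inhibitors). 40 µg total protein run on 10% SDS-PAGE. Probed with Oct3/4, Nanog or Lin28 antibodies, with vinculin or β-actin as loading control. Primary antibody 1:1000 overnight at 4°C, secondary 1:10,000 for 1 h at RT; ECL detection.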

[3] = molecular target: POU domain, class 5, transcription factor 1 (Homo sapiens) (UniProt Q01860); test: Activation of Oct3/4 in human fibroblasts assessed as increase of Nanog gene expression after 48 hrs by RT-PCR analysis relative to control
In short: (§3)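 qRT-PCR of pluripotency-related genes in compound-treated HEK293 cells or primary human skin fibroblasts, against an endogenous control gene. Values normalized to DMSO-treated cells as mean ± SD of quadruplicates, representative of two independent experiments.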

[4] = molecular target: POU domain, class 5, transcription factor 1 (Homo sapiens) (UniProt Q01860); test: Activation of Oct3/4 (unknown origin) expressed in human NCCIT cells at 5 uM after 72 hrs by luciferase reporter gene assay relative to control; format: cell-based
[5] = molecular target: POU domain, class 5, transcription factor 1 (Homo sapiens) (UniProt Q01860); test: Activation of Oct3/4 in human fibroblasts assessed as co-expression of Oct3/4 and Sox2 after 5 days by immunocytochemistry analysis
In short: (§4)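 Primary human fibroblasts seeded at 10,000 cells/well on Geltrex. After 24 h, treated for 5 days in DMEM/F12 with 20% knockout serum replacement, 10 ng/mL bFGF and 1 mM β-mercaptoethanol. Fixed in 4% PFA, blocked with 5% goat serum/0.3% Triton. Stained overnight at 4°C for Oct3/4 (1:400), Nanog (1:1000), Sox2 (1:100) or Klf4 (1:100), then Alexa 594/488 secondary for 1 h.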

[6] = molecular target: POU domain, class 5, transcription factor 1 (Homo sapiens) (UniProt Q01860); test: Activation of Oct3/4 (unknown origin) transcriptional activity expressed in human NCCIT cells after 72 hrs by luciferase reporter gene assay relative to control; format: cell-based; in short: as §1
[7] = system: HEK293; test: Increase of Oct3/4 gene expression in human HEK293 cells after 72 hrs by RT-PCR analysis; format: functional, cell-based; in short: as §3
[8] = molecular target: POU domain, class 5, transcription factor 1 (Homo sapiens) (UniProt Q01860); test: Activation of Oct3/4 in human fibroblasts assessed as co-expression of Nanog and Klf4 after 5 days by immunocytochemistry analysis; in short: as §4
[9] = system: Fibroblast; test: Induction of endogenous cellular parameters in human fibroblasts assessed as increase in ALP-FITC signal using propidium iodide staining after 5 days; format: functional, cell-based
[10] = molecular target: POU domain, class 5, transcription factor 1 (Homo sapiens) (UniProt Q01860); test: Activation of Oct3/4 (unknown origin) transcriptional activity expressed in human NCCIT cells at 20 uM by luciferase reporter gene assay relative to control; format: cell-based; details: TDE = time-dependent effect; in short: as §1
[11] = molecular target: POU domain, class 5, transcription factor 1 (Homo sapiens) (UniProt Q01860); test: Activation of Oct3/4 (unknown origin) expressed in HEK293 cells assessed as increase of Nanog gene expression after 72 hrs by RT-PCR analysis; format: cell-based; in short: as §3
[12] = molecular target: POU domain, class 5, transcription factor 1 (Homo sapiens) (UniProt Q01860); test: Activation of Oct3/4 (unknown origin) expressed in HEK293 cells at 40 uM after 72 hrs by luciferase reporter gene assay relative to control; format: cell-based; in short: as §1
[13] = molecular target: POU domain, class 5, transcription factor 1 (Homo sapiens) (UniProt Q01860); test: Activation of Oct3/4 in human fibroblasts assessed as increase of Rex1 gene expression after 48 hrs by RT-PCR analysis relative to control; in short: as §3
[14] = molecular target: POU domain, class 5, transcription factor 1 (Homo sapiens) (UniProt Q01860); test: Activation of Oct3/4 (unknown origin) expressed in HEK293 cells at 20 uM after 72 hrs by luciferase reporter gene assay relative to control; format: cell-based; in short: as §1
[15] = system: Fibroblast; test: Increase of Oct3/4 gene expression in human fibroblasts after 48 hrs by RT-PCR analysis relative to control; format: functional; in short: as §3
[16] = molecular target: POU domain, class 5, transcription factor 1 (Homo sapiens) (UniProt Q01860); test: Activation of Oct3/4 (unknown origin) expressed in HEK293 cells assessed as increase of Sox2 gene expression after 72 hrs by RT-PCR analysis; format: cell-based; in short: as §3
[17] = molecular target: POU domain, class 5, transcription factor 1 (Homo sapiens) (UniProt Q01860); test: Activation of Oct3/4 in human fibroblasts assessed as increase of Lin28 gene expression after 48 hrs by RT-PCR analysis relative to control; in short: as §3
[18] = molecular target: POU domain, class 5, transcription factor 1 (Homo sapiens) (UniProt Q01860); test: Activation of Oct3/4 (unknown origin) expressed in human NCCIT cells at 20 uM after 2 hrs by luciferase reporter gene assay relative to control; format: cell-based
[19] = molecular target: POU domain, class 5, transcription factor 1 (Homo sapiens) (UniProt Q01860); test: Activation of Oct3/4 (unknown origin) expressed in human NCCIT cells assessed as accumulation of Nanog after 72 hrs by immunoblotting; format: cell-based; in short: as §2
[20] = system: HEK293; test: Increase of Oct3/4 expression in human HEK293 cells after 72 hrs by immunoblotting; format: functional, cell-based; in short: as §2
[21] = molecular target: POU domain, class 5, transcription factor 1 (Homo sapiens) (UniProt Q01860); test: Activation of Oct3/4 (unknown origin) expressed in human HeLa cells after 72 hrs by luciferase reporter gene assay relative to control; format: cell-based
[22] = molecular target: POU domain, class 5, transcription factor 1 (Homo sapiens) (UniProt Q01860); test: Activation of Oct3/4 (unknown origin) expressed in HEK293 cells assessed as […] of Rex1 gene expression after 72 hrs by RT-PCR analysis; format: cell-based; in short: as §3
[23] = molecular target: POU domain, class 5, transcription factor 1 (Homo sapiens) (UniProt Q01860); test: Activation of Oct3/4 (unknown origin) expressed in HEK293 cells assessed as increase of Lin28 gene expression after 72 hrs by RT-PCR analysis; format: cell-based; in short: as §3
[24] = molecular target: POU domain, class 5, transcription factor 1 (Homo sapiens) (UniProt Q01860); test: Activation of Oct3/4 in human fibroblasts assessed as repression of N-cadherin gene expression after 48 hrs by RT-PCR analysis relative to control; in short: as §3
[25] = molecular target: POU domain, class 5, transcription factor 1 (Homo sapiens) (UniProt Q01860); test: Activation of Oct3/4 (unknown origin) expressed in human HeLa cells assessed as accumulation of Nanog after 72 hrs by immunoblotting; format: cell-based; in short: as §2
[26] = molecular target: POU domain, class 5, transcription factor 1 (Homo sapiens) (UniProt Q01860); test: Activation of Oct3/4 (unknown origin) expressed in human HEK293 cells after 48 hrs by luciferase reporter gene assay relative to control; format: cell-based; in short: as §1
[27] = molecular target: POU domain, class 5, transcription factor 1 (Homo sapiens) (UniProt Q01860); test: Activation of Oct3/4 in human fibroblasts assessed as increase of Lin28 protein expression after 72 hrs by immunoblotting relative to control; in short: as §2
[28] = molecular target: POU domain, class 5, transcription factor 1 (Homo sapiens) (UniProt Q01860); test: Activation of Oct3/4 in human fibroblasts assessed as increase of Nanog protein expression after 72 hrs by immunoblotting relative to control; in short: as §2

Chain of POU domain, class 5, transcription factor 1 (Homo sapiens) (Q01860 whole entry, the tested form may be a part): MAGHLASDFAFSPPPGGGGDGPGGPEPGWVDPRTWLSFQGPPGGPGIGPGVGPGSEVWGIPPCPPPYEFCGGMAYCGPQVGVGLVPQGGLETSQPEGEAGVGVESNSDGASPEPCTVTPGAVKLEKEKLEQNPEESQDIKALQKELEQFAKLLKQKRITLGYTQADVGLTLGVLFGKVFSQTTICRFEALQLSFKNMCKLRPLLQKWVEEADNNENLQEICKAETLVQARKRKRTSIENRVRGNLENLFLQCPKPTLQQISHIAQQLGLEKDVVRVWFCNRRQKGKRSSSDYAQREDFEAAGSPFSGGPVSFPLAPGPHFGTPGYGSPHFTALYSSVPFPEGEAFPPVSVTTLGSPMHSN

`CCOC(=O)c1csc(Nc2cccc(Cl)c2)n1` was tested, and the Activity [1] was “Active”.
For `O=C(O)c1csc(Nc2ccc(Cl)cc2)n1`, the Activity [1] was “inactive”.
For `CN(C)CCCNC(=O)c1csc(Nc2ccc(Cl)cc2)n1`, the Activity [1] was “inactive”.
For `CCOC(=O)c1csc(Nc2ccc(Nc3nc(C(=O)OCC)cs3)cc2)n1`, the Activity [1] was “inactive”.
For `CCOC(=O)c1csc(NCc2ccccc2)n1`, the Activity [1] was “inactive”.
`O=C(O)c1csc(Nc2ccc(Cl)cc2Cl)n1` was tested, and the Activity [1] was “inactive”.
`C=CCNc1nc(C(=O)OCC)cs1` was tested, and the Activity [1] was “inactive”.
In the case of `CCOC(=O)c1csc(N)n1`, the Activity [1] is reported as “inactive”.
In the case of `CCOC(=O)c1csc(Nc2ccccc2)n1`, the Activity [1] is reported as “Active”.
For `CCOC(=O)c1csc(Nc2cccc(F)c2)n1`, the Activity [1] was “Active”.
With `CCCCNc1nc(C(=O)OCC)cs1` the Activity [1] was “inactive”.
With `CCOC(=O)c1csc(Nc2ccc(Cl)cc2)n1` the Activity [2] was “Active”, the Activity [1] was “Active” and the fold change (FC) [3] was 2. The Activity [4] was “Active”, the Activity [5] was “Active” and the Activity [6] was “Dose-dependent effect”. The fold change (FC) [6] was 4, the Activity [7] was “Active” and the Activity [8] was “Active”. The Activity [9] was “Active”, the Activity [10] was “tde” and the Activity [11] was “Active”. It also gave a fold change (FC) [12] of 3.5, a fold change (FC) [13] of 30 and a fold change (FC) [14] of 2. For the same compound, the “fold change (FC)” value [15] was 15, the Activity [16] was “Active” and the fold change (FC) [17] was 20. The Activity [18] was “Active”, the Activity [19] was “Active” and the Activity [20] was “Dose-dependent effect”. The Activity [21] was “Dose-dependent effect”, the Activity [22] was “Active” and the Activity [23] was “inactive”. For the same compound, the Activity [24] was “Active”, the Activity [25] was “Dose-dependent effect” and the Activity [26] was “inactive”. For the same compound, the Activity [27] was “Active” and the Activity [28] was “Active”.
In the case of `O=C(O)c1csc(Nc2cc(Cl)ccc2Cl)n1`, the Activity [1] is reported as “inactive”.
With `O=C(O)c1csc(Nc2cccc(Cl)c2)n1` the Activity [1] was “inactive”.
In the case of `CCOC(=O)c1csc(Nc2ccc(Cl)c(Cl)c2)n1`, the Activity [1] is reported as “Active”.
With `CCOC(=O)c1csc(Nc2ccc(Cl)cc2Cl)n1` the Activity [1] was “Active”.
For `CCOC(=O)c1csc(NC(C)=O)n1`, the Activity [1] was “inactive”.
